From ChEMBL document CHEMBL1138555, “N-acylated and N,N'-diacylated imidazolidine-2-thione derivatives and N,N'-diacylated tetrahydropyrimidine-2(1H)-thione analogues: synthesis and antiproliferative activity” (Eur J Med Chem, 2009)

Legend:
[1] = tested on: ACHN; experiment: Growth inhibition of human ACHN cells after 48 hrs by sulforhodamine B assay; type: functional
Method in brief: (§1)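 NCI screen panel. Five 10-fold concentrations from 10^-4 to 10^-8 M. Exposure for the last 48 h of a 72 h incubation. Growth estimated by sulforhodamine B protein assay. GI50 is the concentration giving 50% growth inhibition. Where that level was not reached or was exceeded, the value is given as above or below the highest or lowest concentration tested.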

[2] = tested on: SK-OV-3; experiment: Growth inhibition of human SKOV3 cells after 48 hrs by sulforhodamine B assay; type: functional; conditions: SK-OV-3, 48 h; method in brief: as §1
[3] = tested on: HOP-92; experiment: Growth inhibition of human HOP92 cells after 48 hrs by sulforhodamine B assay; type: functional; conditions: HOP-92, 48 h; method in brief: as §1
[4] = tested on: U-251; experiment: Growth inhibition of human U251 cells after 48 hrs by sulforhodamine B assay; type: functional; conditions: U-251, 48 h
Method in brief: (§2)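 NCI in vitro panel screen. Compounds tested at five 10-fold dilutions, 10^-4 to 10^-8 M. Cells in 96-well plates were exposed for the last 48 h of a 72 h incubation. Viability/growth was read by sulforhodamine B protein assay. GI50 is the concentration giving 50% growth inhibition. Values beyond the tested range are reported as greater or less than the maximum or minimum concentration.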

[5] = tested on: COLO 205; experiment: Growth inhibition of human COLO205 cells after 48 hrs by sulforhodamine B assay; type: functional; conditions: COLO 205, 48 h; method in brief: as §1
[6] = tested on: UACC-62; experiment: Growth inhibition of human UACC62 cells after 48 hrs by sulforhodamine B assay; type: functional; conditions: UACC-62, 48 h; method in brief: as §2
[7] = tested on: SF-295; experiment: Growth inhibition of human SF295 cells after 48 hrs by sulforhodamine B assay; type: functional; conditions: SF-295, 48 h; method in brief: as §1
[8] = Growth inhibition of human […] cells after 48 hrs by sulforhodamine B assay; type: functional; method in brief: as §1
[9] = tested on: NCI-H322M; experiment: Growth inhibition of human NCI-H322M cells after 48 hrs by sulforhodamine B assay; type: functional; method in brief: as §1
[10] = tested on: Malme-3M; experiment: Growth inhibition of human MALME-3M cells after 48 hrs by sulforhodamine B assay; type: functional; method in brief: as §1
[11] = tested on: TK-10; experiment: Growth inhibition of human TK10 cells after 48 hrs by sulforhodamine B assay; type: functional; conditions: TK-10, 48 h; method in brief: as §2
[12] = tested on: OVCAR-8; experiment: Growth inhibition of human OVCAR8 cells after 48 hrs by sulforhodamine B assay; type: functional; conditions: OVCAR-8, 48 h; method in brief: as §1
[13] = tested on: SK-MEL-28; experiment: Growth inhibition of human SK-MEL-28 cells after 48 hrs by sulforhodamine B assay; type: functional; conditions: SK-MEL-28, 48 h; method in brief: as §1
[14] = tested on: MOLT-4; experiment: Growth inhibition of human MOLT4 cells after 48 hrs by sulforhodamine B assay; type: functional; conditions: MOLT-4, 48 h; method in brief: as §1
[15] = tested on: LOX IMVI; experiment: Growth inhibition of human LOXIMVI cells after 48 hrs by sulforhodamine B assay; type: functional; method in brief: as §1
[16] = tested on: SK-MEL-5; experiment: Growth inhibition of human SK-MEL-5 cells after 48 hrs by sulforhodamine B assay; type: functional; conditions: SK-MEL-5, 48 h; method in brief: as §1
[17] = tested on: PC-3; experiment: Growth inhibition of human PC3 cells after 48 hrs by sulforhodamine B assay; type: functional; conditions: PC-3, 48 h; method in brief: as §1
[18] = tested on: KM12; experiment: Growth inhibition of human KM12 cells after 48 hrs by sulforhodamine B assay; type: functional; conditions: KM12, 48 h; method in brief: as §1
[19] = tested on: SNB-19; experiment: Growth inhibition of human SNB19 cells after 48 hrs by sulforhodamine B assay; type: functional; conditions: SNB-19, 48 h; method in brief: as §2
[20] = tested on: HOP-62; experiment: Growth inhibition of human HOP62 cells after 48 hrs by sulforhodamine B assay; type: functional; conditions: HOP-62, 48 h; method in brief: as §1
[21] = tested on: HCT-15; experiment: Growth inhibition of human HCT15 cells after 48 hrs by sulforhodamine B assay; type: functional; conditions: HCT-15, 48 h; method in brief: as §1
[22] = tested on: HL-60(TB); experiment: Growth inhibition of human HL-60(TB) cells after 48 hrs by sulforhodamine B assay; type: functional; conditions: HL-60, 48 h
Method in brief: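 NCI 60-cell-line screen protocol: cells exposed to compound at five 10-fold dilutions from 10^-4 to 10^-8 M for the last 48 h of a 72 h incubation. Sulforhodamine B protein assay estimated viability/growth. GI50 (50% growth inhibition) derived; where not reached or exceeded, reported as greater or less than the highest or lowest concentration tested.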

[23] = tested on: EKVX; experiment: Growth inhibition of human EKVX cells after 48 hrs by sulforhodamine B assay; type: functional; method in brief: as §1
[24] = tested on: SW-620; experiment: Growth inhibition of human SW620 cells after 48 hrs by sulforhodamine B assay; type: functional; conditions: SW-620, 48 h; method in brief: as §2
[25] = tested on: MT4; experiment: Antiproliferative activity against human MT4 cells assessed as reduction of growth by MTT assay; type: functional, cell-based
Method in brief: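 MT-4 lymphoblastoid T cells (ATCC) in RPMI 1640 with 10% FCS, penicillin/streptomycin, checked for mycoplasma. 1 × 10⁴ mock-infected cells per well with serial dilutions from a 100 mM DMSO stock. Incubated 4 days at 37 °C, viable cells counted by MTT. IC50 versus untreated controls by linear regression. Mean of three separate experiments.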

[26] = tested on: OVCAR-4; experiment: Growth inhibition of human OVCAR4 cells after 48 hrs by sulforhodamine B assay; type: functional; conditions: OVCAR-4, 48 h; method in brief: as §1
[27] = tested on: SN12C; experiment: Growth inhibition of human SN12C cells after 48 hrs by sulforhodamine B assay; type: functional; method in brief: as §2
[28] = tested on: CAKI-1; experiment: Growth inhibition of human Caki1 cells after 48 hrs by sulforhodamine B assay; type: functional; conditions: CAKI-1, 48 h; method in brief: as §1
[29] = tested on: SNB-75; experiment: Growth inhibition of human SNB75 cells after 48 hrs by sulforhodamine B assay; type: functional; conditions: SNB-75, 48 h; method in brief: as §2
[30] = tested on: MDA-MB-435; experiment: Growth inhibition of human MDA-MB-435 cells after 48 hrs by sulforhodamine B assay; type: functional; conditions: MDA-MB-435, 48 h; method in brief: as §1
[31] = tested on: K562; experiment: Growth inhibition of human K562 cells after 48 hrs by sulforhodamine B assay; type: functional; conditions: K562, 48 h; method in brief: as §1
[32] = tested on: T47D; experiment: Growth inhibition of human T47D cells after 48 hrs by sulforhodamine B assay; type: functional; method in brief: as §2
[33] = tested on: CCRF-CEM; experiment: Growth inhibition of human CCRF-CEM cells after 48 hrs by sulforhodamine B assay; type: functional; method in brief: as §1
[34] = tested on: 786-0; experiment: Growth inhibition of human 786-0 cells after 48 hrs by sulforhodamine B assay; type: functional; conditions: 786-0, 48 h; method in brief: as §1
[35] = tested on: SR; experiment: Growth inhibition of human SR cells after 48 hrs by sulforhodamine B assay; type: functional; method in brief: as §2
[36] = tested on: OVCAR-3; experiment: Growth inhibition of human OVCAR-3 cells after 48 hrs by sulforhodamine B assay; type: functional; conditions: OVCAR-3, 48 h; method in brief: as §1
[37] = tested on: NCI-H460; experiment: Growth inhibition of human NCI-H460 cells after 48 hrs by sulforhodamine B assay; type: functional; conditions: NCI-H460, 48 h; method in brief: as §1
[38] = tested on: MDA-MB-231; experiment: Growth inhibition of human MDA-MB-231 cells after 48 hrs by sulforhodamine B assay; type: functional; conditions: MDA-MB-231, 48 h; method in brief: as §1
[39] = tested on: DU-145; experiment: Growth inhibition of human DU145 cells after 48 hrs by sulforhodamine B assay; type: functional; conditions: DU-145, 48 h; method in brief: as §1
[40] = tested on: HT-29; experiment: Growth inhibition of human HT-29 cells after 48 hrs by sulforhodamine B assay; type: functional; conditions: HT-29, 48 h; method in brief: as §1
[41] = tested on: SF-268; experiment: Growth inhibition of human SF268 cells after 48 hrs by sulforhodamine B assay; type: functional; conditions: SF-268, 48 h; method in brief: as §1
[42] = tested on: NCI-H23; experiment: Growth inhibition of human NCI-H23 cells after 48 hrs by sulforhodamine B assay; type: functional; conditions: NCI-H23, 48 h; method in brief: as §1
[43] = tested on: BT-549; experiment: Growth inhibition of human BT549 cells after 48 hrs by sulforhodamine B assay; type: functional; conditions: BT-549, 48 h; method in brief: as §1
[44] = tested on: M14; experiment: Growth inhibition of human M14 cells after 48 hrs by sulforhodamine B assay; type: functional; conditions: M14, 48 h; method in brief: as §1
[45] = tested on: UO-31; experiment: Growth inhibition of human UO31 cells after 48 hrs by sulforhodamine B assay; type: functional; conditions: UO-31, 48 h; method in brief: as §2
[46] = tested on: A549; experiment: Growth inhibition of human A549 cells after 48 hrs by sulforhodamine B assay; type: functional; conditions: A549, 48 h; method in brief: as §1
[47] = tested on: HCT-116; experiment: Growth inhibition of human HCT116 cells after 48 hrs by sulforhodamine B assay; type: functional; conditions: HCT-116, 48 h; method in brief: as §1

CCOC(=O)/C(=C/N1CCN(C(=O)c2ccco2)C1=S)C(=O)c1ccccc1
GI50 [1]: 8.5 µM
GI50 [2]: 20 µM
GI50 [3]: 23 µM
GI50 [4]: 11.5 µM
GI50 [5]: 19.2 µM
GI50 [6]: 7.6 µM
GI50 [7]: 16.4 µM
GI50 [8]: 12.4 µM
GI50 [9]: 14.2 µM
GI50 [10]: 13.3 µM
GI50 [11]: 12.4 µM
GI50 [12]: 11.7 µM
GI50 [13]: 22.2 µM
GI50 [14]: 19.6 µM
GI50 [15]: 6.5 µM
GI50 [16]: < 0.005 µM
GI50 [17]: 19.4 µM
GI50 [18]: 10.1 µM
GI50 [19]: 35.6 µM
GI50 [20]: 17.3 µM
GI50 [21]: 6.3 µM
GI50 [22]: 14.9 µM
GI50 [23]: 9.5 µM
GI50 [24]: 7.9 µM
IC50 [25]: 4 µM
GI50 [26]: 31 µM
GI50 [27]: 8.1 µM
GI50 [28]: 15.9 µM
GI50 [29]: 46 µM
GI50 [30]: 14.4 µM
GI50 [31]: 17.7 µM
GI50 [32]: 4.1 µM
GI50 [33]: 15.6 µM
GI50 [34]: 12.9 µM
GI50 [35]: 2.4 µM
GI50 [36]: 20.2 µM
GI50 [37]: 4.9 µM
GI50 [38]: 10.8 µM
GI50 [39]: 8 µM
GI50 [40]: 19.2 µM
GI50 [41]: 7.2 µM
GI50 [42]: 7.7 µM
GI50 [43]: 9 µM
GI50 [44]: 8.9 µM
GI50 [45]: 10 µM
GI50 [46]: 11.6 µM
GI50 [47]: 8.9 µM
